Only some compounds are listed: those with a hit (about 2.1% of all), similar ones and a draw of the others.
Runt-CBFb FRET – inhibitors of RUNX1 Runt–CBFb binding, primary screen, biochemical, FRET, Cerulean-Runt, Venus-CBFb, uHTS; Cerulean-Runt/Venus-CBFb FRET ratio 530/480, 1 h; Runt-related transcription factor 1 (Homo sapiens) + Core-binding factor subunit beta …; hit rate 0.46% among 220,000; inhibition, % at 20 µM;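 active means inhibition over about 50% at 20 µM in the single-dose screen, limit read from the data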;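 further: 0% = DMSO wells and 100% = excess unlabeled CBFb competitor control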
Target sequence (Q01196 whole entry, looked up): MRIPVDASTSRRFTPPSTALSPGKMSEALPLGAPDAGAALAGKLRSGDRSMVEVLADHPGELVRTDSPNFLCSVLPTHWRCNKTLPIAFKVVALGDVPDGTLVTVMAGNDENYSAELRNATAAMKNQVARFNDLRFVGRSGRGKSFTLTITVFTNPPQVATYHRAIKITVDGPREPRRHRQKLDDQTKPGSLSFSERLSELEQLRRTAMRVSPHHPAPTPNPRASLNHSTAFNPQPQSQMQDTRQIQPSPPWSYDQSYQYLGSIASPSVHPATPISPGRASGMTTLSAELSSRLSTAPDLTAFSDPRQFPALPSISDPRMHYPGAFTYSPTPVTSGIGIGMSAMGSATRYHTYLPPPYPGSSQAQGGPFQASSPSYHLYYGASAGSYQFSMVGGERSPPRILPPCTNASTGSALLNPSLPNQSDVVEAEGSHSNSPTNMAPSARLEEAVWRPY
Target sequence (Q13951 whole entry, looked up): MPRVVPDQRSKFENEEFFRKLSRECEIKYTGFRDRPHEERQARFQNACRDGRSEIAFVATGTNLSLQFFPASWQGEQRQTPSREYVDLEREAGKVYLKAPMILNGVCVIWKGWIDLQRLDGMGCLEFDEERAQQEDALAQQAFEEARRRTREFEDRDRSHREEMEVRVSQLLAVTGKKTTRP
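test system = Cerulean-Runt domain fusion protein, energy donor | probe or stimulus = Venus-CBFb binding partner, 100 nM | incubation = two 1 h room-temperature incubations shielded from light | detection = fluorescence energy transfer, 422 nm excitation, 530/480 nm emission | measure = loss of energy transfer signal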
Runt-SMMHC FRET – inhibitors of RUNX1 Runt–CBFb-SMMHC binding, primary screen, biochemical, FRET, Cerulean-Runt, Venus-CBFb-SMMHC, uHTS. Runt-related transcription factor 1 (Homo sapiens) + Core-binding factor subunit beta …. Cerulean-Runt/Venus-CBFb-SMMHC FRET ratio 530/480, 1 h. inhibition, % at 20 µM. hit rate 0.74% among 220,000;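 active means mean inhibition across duplicate retests at 20 µM reaching about 50%, limit read from the data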;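 further: 0% = DMSO wells and 100% = wells with excess untagged CBFb-SMMHC; inhibitors lower the FRET ratio by blocking Runt binding to CBFb-SMMHC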
zVAD death inh – inhibitors of zVAD-triggered necroptosis, primary screen, L929 cells; L929 zVAD necroptosis rescue, ATP luminescence, 24 h; with zVAD 60 µM; viability rescue, % at 10 µM; hit rate 0.38% among 220,000; AID 1377, 2008;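 active means activation, scaled between plate controls, above about 75%, limit read from the data; inactive means activation under that limit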;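 further: 0% = zVAD with DMSO and 100% = DMSO alone without zVAD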
RanGTP-Impb inh – inhibitors of RanGTP-importin-beta interaction, primary screen, biochemical, FRET, CFP-Ran, YFP-importin-beta, homogeneous; cell-free CFP-Ran/YFP-importin-beta FRET ratio; hit rate 1.1% among 300,000; Ran GTPase (GTP-bound) - importin-beta complex; inhibition, % (concentration not given with the values); AID 2216, 2009;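 active means more than half of the replicate wells show a fall in the fluorescence ratio signal beyond about 16%, limit read from the data, passing the limit was not always enough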;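 further: 0% = DMSO wells and 100% = Ran loaded with GDP instead of GTP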
Hck Nef HTS – inhibitors of Nef-activated human Hck kinase, primary screen, biochemical, Z-Lyte FRET, 384-well, Hck-YEEI | Recombinant Hck-YEEI plus Nef, Z-Lyte FRET kinase assay | Tyrosine-protein kinase HCK (Homo sapiens), P08631 | hit rate 0.68% among 220,000 | inhibition, % at 20 µM;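 active means Hck-Nef kinase inhibition above about 50%, limit read from the data; inactive means inhibition below that limit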;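 further: 0% = DMSO with Hck plus Nef and 100% = Hck alone without Nef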
TNF necrop inh – inhibitors of TNF-alpha triggered necroptosis, primary screen, cell-based, Jurkat FADD-/-, single concentration; activation (protection from cell death), % at 10 µM; Jurkat FADD-/- TNF necroptosis rescue, ATP luminescence, 24 h; 0 = TNF only, 100 = no-TNF cells; hit rate 0.068% among 220,000;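 active means activation, meaning protection from cell death, of at least 50% relative to plate controls; inactive means activation below 50%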;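 further: necroptosis triggered by 40 ng/mL TNF-alpha added together with compound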
Runt-CBFb TRFRET – inhibitors of RUNX1 Runt–CBFb binding, biochemical, TR-FRET | TR-FRET RUNX1 Runt domain-CBFb binding | hit rate 20% among 480 | shares compounds with Runt-CBFb FRET | inhibition, % at 20 µM | AID 1502, 2009; in the data active means inhibition above about 40%
Numbers without * were called inactive.

COc1ccccc1N1CCN(S(=O)(=O)CCNC(=O)c2ccccc2Br)CC1 was read as RanGTP-Impb inh 1.7.
`COc1ccc(CNC(=O)CSc2nc3ccc(C)cc3[nH]2)cc1OC` gave RanGTP-Impb inh -3.3.
CCC(C)(C)n1nnnc1C(c1ccc2ncccc2c1)N1CCN(c2ccc(O)cc2)CC1 (stereo unspecified) was read as Runt-CBFb FRET 53.6*, Runt-SMMHC FRET -1.2, zVAD death inh 0.0, RanGTP-Impb inh -1.0, Hck Nef HTS 7.9, TNF necrop inh -1.7 and Runt-CBFb TRFRET 29.4.
`CCOC(=O)N1CCN(C(=O)c2cc3c(=O)n4ccccc4nc3s2)CC1` gave RanGTP-Impb inh 0.9.
Screening C=CCN1C(=O)CSc2ccc(C(=O)NCc3cccs3)cc21 returned Runt-CBFb FRET -0.8, Runt-SMMHC FRET -1.7, zVAD death inh -0.6, RanGTP-Impb inh 4.2, Hck Nef HTS 20.1 and TNF necrop inh -1.3.
`Cc1cc(N2C(=O)C=CC2=O)c([N+](=O)[O-])cc1C` gave Runt-CBFb FRET 53.1*, Runt-SMMHC FRET 66.5, zVAD death inh 1.0, Hck Nef HTS 2.6, TNF necrop inh 0.4 and Runt-CBFb TRFRET 35.4.
`Cc1cc(C(=O)NN)c2cc(Br)ccc2n1` gave Runt-CBFb FRET 1.5, Runt-SMMHC FRET -0.6, zVAD death inh 0.1, RanGTP-Impb inh 3.7, Hck Nef HTS -21.8 and TNF necrop inh 0.8.
Screening Cc1cccn2c(=O)c3cc(C#N)c(=N)n(Cc4ccncc4)c3nc12 returned Runt-CBFb FRET 70.3*, Runt-SMMHC FRET 129.9*, zVAD death inh 0.4, RanGTP-Impb inh 73.7*, Hck Nef HTS -0.7, TNF necrop inh 0.5 and Runt-CBFb TRFRET -3.7.
`Cc1ccccc1-n1c(=O)c2ccccc2n2nnnc12` gave Runt-CBFb FRET -1.3, Runt-SMMHC FRET 2.3, zVAD death inh 0.5, RanGTP-Impb inh 1.0, Hck Nef HTS 8.5 and TNF necrop inh -2.3.
CCN1CCc2nc(NC(=O)c3ccc(S(=O)(=O)N(C)C)cc3)sc2C1 was read as Runt-CBFb FRET 2.5, Runt-SMMHC FRET 2.7, zVAD death inh 1.2, RanGTP-Impb inh -1.6, Hck Nef HTS -10.4 and TNF necrop inh -0.4.
`O=C(NC1CCCCCC1)c1ccc[nH]c1=S` gave Runt-CBFb FRET 53.6*, Runt-SMMHC FRET 59.8*, zVAD death inh -0.6, RanGTP-Impb inh 1.1, Hck Nef HTS 23.6, TNF necrop inh -1.9 and Runt-CBFb TRFRET -36.5.
`Cc1cc(O)c(-c2cc(O)c(C)cc2O)cc1O` gave Runt-CBFb FRET 58.0*, Runt-SMMHC FRET 80.0*, zVAD death inh 6.7, RanGTP-Impb inh 3.5, Hck Nef HTS -164.6, TNF necrop inh -30.2 and Runt-CBFb TRFRET 43.4*.
Screening COc1cc2c(-c3ccccc3)c(C)oc2cc1/C=N/NC(N)=S returned RanGTP-Impb inh -1.7.
For Cc1ccc(NC(=S)C2=C(O)c3sccc3N(C)S2(=O)=O)cc1 the results were Runt-CBFb FRET 65.3*, Runt-SMMHC FRET 72.9*, zVAD death inh 0.2, RanGTP-Impb inh 81.0*, Hck Nef HTS -19.4, TNF necrop inh -2.4 and Runt-CBFb TRFRET 15.6.
CCN1CCN(C(=S)c2ccc(O)cc2)CC1 was read as Runt-CBFb FRET 53.7*, Runt-SMMHC FRET 27.0, zVAD death inh 2.1, RanGTP-Impb inh 3.5, Hck Nef HTS 27.1, TNF necrop inh 0.4 and Runt-CBFb TRFRET -4.6.
Screening COc1ccc(OCC(=O)Nc2ccccc2-c2ccccc2)cc1 returned Runt-CBFb FRET -1.2, Runt-SMMHC FRET 3.6, zVAD death inh 3.2, RanGTP-Impb inh -3.4, Hck Nef HTS 13.8 and TNF necrop inh -7.1.

Bioassay records (PubChem BioAssay)
